This passage reports folding enthalpy and Tm results from the array DNA melting data of Ke et al. (doi:10.1101/2024.01.08.574731).

The nature of data set [1]: folding enthalpy; higher = less favourable; fluorescence melt of hairpins on a sequencing array, two-state fit. Conditions: sodium 0.088 M. The method, boiled down:
(§1)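 Library hairpins on a sequenced MiSeq flow cell carried annealed Cy3 and quencher oligos, and their Cy3 fluorescence was imaged in 50 mM Na-HEPES pH 8.0 with 25 mM NaCl, in 2.5 °C steps up to 60 °C. Signals were normalised to Cy3 before quenching and to control constructs. Melting temperature and folding enthalpy were obtained from bootstrapped two-state fits, combined by inverse-variance weighting across four replicates, and the fitted temperatures were then raised by 9.35 °C to match UV melts.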

A short description of data set [2]: melting temperature; fluorescence melt of hairpins on a sequencing array, two-state fit, raised by 9.35 °C to match UV melts. The settings on record: sodium 0.088 M. Summed up:
as §1

Take GCGGATATCCGC ((((....)))): the folding enthalpy in data set [1] was -33.9 kcal/mol. In addition, the Tm in data set [2] came out at 56.7 °C.
Turning to GCGGCAAACCGC ((((....)))), in data set [1], the folding enthalpy was -27.8 kcal/mol. Further, the Tm in data set [2] was determined as 55.8 °C.
On the same counts, the results for GCGGCAACGAAAGTTCGC (((..(((....)))))) are -21.3 kcal/mol and 45.1 °C.
For the sequence GCGGCACACCGC ((((....)))), the folding enthalpy in data set [1] was -25.5 kcal/mol. In addition, the Tm in data set [2] is 57.5 °C.
For GCGGCAGCCGC ((((...)))), in that order: -10.9 kcal/mol and 61.7 °C.
In the case of GCGGCATACCGC ((((....)))), the folding enthalpy in data set [1] was -32 kcal/mol. Besides, the Tm in data set [2] stood at 58.3 °C.
With GCGGCATCCCGC ((((....)))), the folding enthalpy in data set [1] was -20.7 kcal/mol. Moreover, the Tm in data set [2] stood at 56.4 °C.
GCGGCCCGCCGC ((((....)))): in data set [1], the folding enthalpy was -16.9 kcal/mol. In data set [2], the Tm came out at 68.7 °C.
As to GCGGCCGAAAGGCGTCGC ((((((....)))..))), in data set [1], the folding enthalpy is -17.4 kcal/mol. In addition, in data set [2], the Tm came to 59.3 °C.
On the same counts, the results for GCGGCCGAAAGGCTACGC ((((((....)))..))) are -19.6 kcal/mol and 61.1 °C.
On to GCGGCCGAAAGGCTCCGC ((((((....)))..))), for which the folding enthalpy in data set [1] was -16.8 kcal/mol. The Tm in data set [2] worked out at 53.8 °C.
For GCGGCCGCCCGC ((((....)))), in that order: -17.1 kcal/mol and 63.2 °C.
Consider GCGGCGCGAAAGCACTGC ((.(.((....)).).)), for which the folding enthalpy in data set [1] is -29 kcal/mol. For the same sequence, the Tm in data set [2] turned out to be 54.6 °C.
On the same counts, the results for GCGGCGCGAAAGCAGCGC (((..((....))..))) are -27.4 kcal/mol and 68.1 °C.
For GCGGCGCGAAAGCATCGC (((..((....))..))), in data set [1], the folding enthalpy is -22.6 kcal/mol. Moreover, the Tm in data set [2] was determined as 61.4 °C.
For GCGGCGCGAAAGCCCAGC ((.(.((....)).).)), in that order: -15.3 kcal/mol and 53 °C.
On the same counts, the results for GCGGCGCGAAAGCGTGGC ((..(((....)))..)) are -20.7 kcal/mol and 62 °C.
In the case of GCGGCGCGAAAGCTACGC (((..((....))..))), the folding enthalpy in data set [1] is -28.9 kcal/mol. Moreover, in data set [2], the Tm was 61.8 °C.
As to GCGGCGCGAAAGCTCAGC ((.(.((....)).).)), the folding enthalpy in data set [1] is -19.2 kcal/mol. Moreover, the Tm in data set [2] worked out at 56.7 °C.
Consider GCGGCGCGAAAGCTCTGC ((.(.((....)).).)), for which the folding enthalpy in data set [1] is -22.9 kcal/mol. Also, the Tm in data set [2] stood at 47.4 °C.
On the same counts, the results for GCGGCGGACCGC ((((....)))) are -22.6 kcal/mol and 54.9 °C.
On the same counts, the results for GCGGCGGCCGC ((((...)))) are -22.6 kcal/mol and 61.3 °C.
On the same counts, the results for GCGGCGTTCCGC ((((....)))) are -14.8 kcal/mol and 54.1 °C.
On to GCGGCTCTCCGC ((((....)))), for which, in data set [1], the folding enthalpy was -26.3 kcal/mol. Further, the Tm in data set [2] turned out to be 55.6 °C.
As to GCGGCTGGAAACAGCTGC ((.((((....)))).)), the folding enthalpy in data set [1] is -39.1 kcal/mol. In addition, the Tm in data set [2] amounted to 63.6 °C.
Take GCGGGAACCCGC ((((....)))): the folding enthalpy in data set [1] is -26 kcal/mol. In data set [2], the Tm turned out to be 67.8 °C.
On the same counts, the results for GCGGGACCGAAAGGTCGC (((..(((....)))))) are -11.5 kcal/mol and 56.3 °C.
With GCGGGAGGAAACCCCCGC (((((.(....).))))), the folding enthalpy in data set [1] was -37.9 kcal/mol. For the same sequence, the Tm in data set [2] is 60.2 °C.
On the same counts, the results for GCGGGAGGAAACTCCTGC ((.((((....)))).)) are -39 kcal/mol and 58.1 °C.
On the same counts, the results for GCGGGCGAAAGCCATCGC ((((((....)))..))) are -21.1 kcal/mol and 52.8 °C.
On the same counts, the results for GCGGGCGAAAGCCTTCGC ((((((....)))..))) are -15.7 kcal/mol and 50.1 °C.
As for GCGGGCTCCGC ((((...)))), in data set [1], the folding enthalpy was -21.6 kcal/mol. The Tm in data set [2] stood at 58.5 °C.
Take GCGGGGCGAAAGCCTTGC ((..(((....)))..)): the folding enthalpy in data set [1] was -18 kcal/mol. In data set [2], the Tm turned out to be 58.4 °C.
For GCGGGGCGAAAGCGCAGC ((.(.((....)).).)), in that order: -23.5 kcal/mol and 59.5 °C.
For GCGGGGCGAAAGCTTCGC (((..((....))..))), in that order: -35.3 kcal/mol and 63 °C.
On the same counts, the results for GCGGGGCTCCGC ((((....)))) are -26.7 kcal/mol and 67.4 °C.
With GCGGGGGCGAAAGCCCGC (((..(((....)))))), the folding enthalpy in data set [1] was -11.4 kcal/mol. For the same sequence, the Tm in data set [2] was 65.1 °C.
For GCGGGGGGAAACCCTCGC (((.(((....))).))), in that order: -38 kcal/mol and 61.6 °C.
